We go through 15 compounds from ChEMBL document CHEMBL1121886, “Synthesis and antineoplastic activity of mitosene analogues of the mitomycins” (J Med Chem, 1981).

The subject of data set [1] is L1210. Put plainly: (§1) Average change in weight between treated and control groups at 3 mg/kg in mice infected with L1210 leukemia cells. The class given is functional, Mus musculus. In short, it runs like this: (§2)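 BDF₁ female mice received 10⁶ L1210 ascites cells, then a single injection on day 1 in distilled water containing Tween 80, six mice per dose. The control group had 36 mice. Median survival time is in days; % T/C = MST treated/MST control × 100, with 125 taken as significant. Weight change is the average weight difference between treated and control groups.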

Data set [2] deals with L1210. The experiment in a line: Median survival time against L1210 murine leukemia at 3 mg/kg in mice when compared with control. The class given is functional, Mus musculus. In short, it runs like this:
as §2

The test system of data set [3] is L1210. The experiment in a line: Average change in weight between treated and control groups at 1.5 mg/kg in mice infected with L1210 leukemia cells. It counts as functional, Mus musculus. In short, it runs like this: (§3)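 L1210 ascites cells (10⁶) were implanted into BDF₁ female mice. Six mice per dose received a single injection on day 1 in distilled water containing Tween 80; the control group had 36 mice. Survivors were counted on days 5 and 30. %T/C = MST (days) treated/control × 100, with 125 as significant. Weight change is the average weight difference between treated and control groups.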

In data set [4] the test system is L1210. Put plainly: Median survival time against L1210 murine leukemia at 12 mg/kg in mice when compared with control. It counts as functional, Mus musculus. In short, it runs like this: as §2
Data set [5] concerns L1210. The experiment in a line: Median survival time against L1210 murine leukemia at 6 mg/kg in mice when compared with control. The class given is functional, Mus musculus. In short, it runs like this:
as §2

Data set [6] is described as follows: (§4) Average change in weight between treated and control groups at 12 mg/kg in mice infected with L1210 leukemia cells. The class given is functional, Mus musculus. In short, it runs like this:
as §3

In data set [7] the test system is L1210. Put plainly: Median survival time against L1210 murine leukemia at 1.5 mg/kg in mice when compared with control. The class given is functional, Mus musculus. In short, it runs like this: as §2
Data set [8] concerns L1210. Put plainly: Average change in weight between treated and control groups at 6 mg/kg in mice infected with L1210 leukemia cells. The class given is functional, Mus musculus. Put shortly:
as §3

Data set [9] concerns P388. Put plainly: Minimum effective dose (MED) against P388 murine leukemia in mice. It counts as functional. To be noted: Mus musculus, read-out: MED. Put shortly:
(§5)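 P388 ascites cells (10⁶) were implanted in CDF₁ female mice. Six mice per dose were dosed on day 1 only; 10 controls received saline, and mitomycin C reference groups had six mice per dose. %T/C = MST treated/control × 100. The optimal dose gave the maximum %T/C. MED is the dose giving %T/C 125. TR = optimal dose/MED.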

Data set [10] has as its system P388. The experiment in a line: Optimal dose effective against P388 murine leukemia in mice. It counts as functional, Mus musculus. Put shortly:
as §5

Data set [11] in a line: (§6) Therapeutic ratio of optimal dose to minimum effective dose(MED). It counts as ADME. To be noted: mouse. Put shortly:
as §5

The subject of data set [12] is L1210. Put plainly: Median survival time against L1210 murine leukemia at 24 mg/kg in mice when compared with control. It counts as functional, Mus musculus. In short, it runs like this: as §2
The test system of data set [13] is P388. The experiment in a line: (Percentage) Maximum effect on life span of mice against P388 murine leukemia when compared with control. The class given is functional, Mus musculus. In short, it runs like this: (§7)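 CDF₁ female mice were implanted with 10⁶ P388 ascites cells and dosed on day 1 only, six mice per dose. There were 10 saline-injected controls, plus a six-mouse mitomycin C group per dose in each experiment. % T/C = median survival treated/control × 100 at optimal dose; MED is the dose giving % T/C 125; TR = optimal dose/MED.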

Data set [14] concerns L1210. Put plainly: Average change in weight between treated and control groups at 24 mg/kg in mice infected with L1210 leukemia cells. It counts as functional, Mus musculus. Put shortly:
as §2

Data set [15] relates to P388. The experiment in a line: (Percentage) Maximum effect on life span of control group of mice for mytomycin C at its optimal dose. The class given is functional, Mus musculus. Put shortly: as §7
Data set [16] relates to L1210. The description is as §4. It counts as functional, Mus musculus. Put shortly:
as §2

Data set [17] is described as follows: as §6. The class given is ADME. The following applies: mouse, p388. Put shortly:
as §7

The subject of data set [18] is L1210. Described as §1. It counts as functional, Mus musculus. In short, it runs like this:
as §3
This is another data set of the same source.

Data set [19] deals with L1210. The experiment in a line: Median survival time against L1210 murine leukemia at 24 mg/kg in mice when compared with control; Toxic. It counts as functional, organism-based. Further details: dose 24 mg/kg. The following applies: Mus musculus. Put shortly:
as §3

Molecules are shown by their SMILES.

Take `CO[C@@]12[C@H](COC(N)=O)C3=C(C(=O)C(C)=C(N)C3=O)N1C[C@@H]1N[C@@H]12` [MITOMYCIN]: the Average weight change in the data set with L1210 [1] is -2.4 g; with L1210 [3] it was -1.2 g; in data set [6] it was -5.5 g; in the data set with L1210 [8], -3.6 g. Moreover, the T/C (commonly the result in the treated group divided by that in the control group, in per cent) was 122% in the data set on L1210 [2], 110% in the data set on L1210 [4], 124% in the data set on L1210 [5] and 108% in the data set on L1210 [7].

In the case of `CC1=C(N2CC2)C(=O)c2c(COC(N)=O)c3n(c2C1=O)CCC3OC(N)=O` (centres undefined), the minimal effective dose with P388 [9] amounted to 0.8 mg/kg. Also, in the data set with P388 [10], the Dose stood at 51.2 mg/kg. For the same compound, the Average weight change is -1.1 g in the data set with L1210 [1]; -0.6 g with L1210 [3]; -3.2 g in the data set with L1210 [14]; -1.6 g in the data set with L1210 [8]; -2.4 g in the data set on L1210 [16]. Besides, the T/C in the data set with L1210 [2] turned out to be 112%; with L1210 [4] it was 134%; in the data set with L1210 [12], 138%; with L1210 [5] it was 114%; in the data set on L1210 [7], 108%; in the data set with P388 [13] it was 144%. Also, in the data set on P388 [15], the T/C is given as 183%. For the same compound, the selectivity ratio in data set [11] stood at 64.

On to `CC(=O)OC1CCn2c3c(c(COC(N)=O)c21)C(=O)C(N1CC1)=C(C)C3=O` (centres undefined), for which the Dose in the data set on P388 [10] came to 6.4 mg/kg. In addition, the T/C was determined as 122% in the data set with P388 [13] and 224% in the data set with P388 [15].

Consider `COC1=C(C)C(=O)c2c(c(COC(N)=O)c3n2CCC3OC(C)=O)C1=O` (centres undefined), for which the minimal effective dose with P388 [9] was determined as 0.8 mg/kg. This compound also registered a Dose in the data set on P388 [10] of 6.4 mg/kg. Moreover, in [11], the selectivity ratio came out at 8. For the same compound, the results for the T/C in the data set on P388 [13] and in the data set on P388 [15] were 165% and 229%, respectively.

As for `COC1=C(C)C(=O)c2c(c(COC(N)=O)c3n2CCC3)C1=O`, the minimal effective dose with P388 [9] is 51.2 mg/kg. Further, the Dose in the data set with P388 [10] is 51.2 mg/kg. Moreover, in [17], the selectivity ratio is 1. Further, the T/C was found to be 128% in the data set with P388 [13] and 183% with P388 [15].

Compound `COC1=C(C)C(=O)c2c(c(COC(N)=O)c3n2CCC3O)C1=O` (centres undefined) had a Dose in the data set with P388 [10] of 6.4 mg/kg. The T/C in the data set with P388 [13] was 113%; in the data set on P388 [15], 181%.

Turning to `CNC(=O)OC1CCn2c3c(c(CCl)c21)C(=O)C(OC)=C(C)C3=O` (centres undefined), the minimal effective dose with P388 [9] is 12.8 mg/kg. In the data set on P388 [10], this compound had a Dose of 12.8 mg/kg. Further, in data set [11], the selectivity ratio is 1. Besides, the results for the T/C in the data set with P388 [13] and in the data set with P388 [15] were 139% and 222%, respectively.

As to `COC1=C(C)C(=O)c2c(c(COC(N)=O)c3n2CCC3OC(=O)c2cccnc2)C1=O` (centres undefined), in the data set on P388 [9], the minimal effective dose stood at 6.4 mg/kg. In the data set on P388 [10], this compound showed a Dose of 6.4 mg/kg. In data set [11], the selectivity ratio was determined as 1. Also, the T/C in the data set on P388 [13] stood at 128%; in the data set on P388 [15], 211%.

In the case of `COC(=O)OC1CCn2c3c(c(COC(N)=O)c21)C(=O)C(OC)=C(C)C3=O` (centres undefined), the minimal effective dose in the data set on P388 [9] was 1.6 mg/kg. In the data set with P388 [10], this compound came in with a Dose of 3.2 mg/kg. Also, in [11], the selectivity ratio is 2. Besides, the values for the T/C with P388 [13] and in the data set with P388 [15] were 150% and 244%, respectively.

For `COC1=C(C)C(=O)c2c(c(COC(N)=O)c3n2CC/C3=N\O)C1=O`, in the data set with P388 [9], the minimal effective dose is 1.6 mg/kg. The Dose in the data set on P388 [10] amounted to 6.4 mg/kg. Also, the selectivity ratio in data set [11] was 4. Moreover, the T/C is listed as 150% in the data set with P388 [13] and 181% in the data set with P388 [15].

The compound `COC1=C(C)C(=O)c2c(c(COC(N)=O)c3n2CCC3OC(=O)CCl)C1=O` (centres undefined) registered a Dose with P388 [10] of 6.4 mg/kg. The T/C in the data set with P388 [13] turned out to be 111%; in the data set with P388 [15], 224%.

Take `COc1c(C)c(O)c2c(c1O)c(COC(N)=O)c1n2C[C@@H]2[C@H]1N2C` (some centres undefined): the minimal effective dose in the data set with P388 [9] was determined as 0.8 mg/kg. The compound also showed a Dose in the data set on P388 [10] of 12.8 mg/kg. Further, in [11], the selectivity ratio came to 16. For the same compound, the T/C is 213% with P388 [13] and 181% in the data set with P388 [15].

With `COC1=C(C)C(=O)c2c(c(COC(N)=O)c3n2CCC3OC(N)=O)C1=O` (centres undefined), the minimal effective dose in the data set with P388 [9] is 0.4 mg/kg. In addition, the Dose with P388 [10] is 6.4 mg/kg. Also, the Average weight change in the data set on L1210 [18] is -3.2 g; in the data set on L1210 [3], -1.4 g; in the data set with L1210 [14], -5.1 g; in the data set on L1210 [8], -1.7 g; with L1210 [16] it was -3.4 g. For the same compound, the T/C in the data set with L1210 [2] is given as 118%; in the data set with L1210 [4], 122%; in the data set with L1210 [5], 116%; in the data set on L1210 [7], 114%; with P388 [13], 163%; in the data set with P388 [15], 238%. The T/C result in the data set with L1210 [19] was “Toxic”. Further, the selectivity ratio in data set [11] was found to be 16.

Take `COC1=C(C)C(=O)c2c(c(COC(N)=O)c3n2CCC3OC(=O)C(C)(C)C)C1=O` (centres undefined): the Dose in the data set on P388 [10] was found to be 51.2 mg/kg. The values for the T/C in the data set with P388 [13] and with P388 [15] were 117% and 183%, respectively.

For `CNC(=O)OC1CCn2c3c(c(COC(N)=O)c21)C(=O)C(OC)=C(C)C3=O` (centres undefined), the minimal effective dose with P388 [9] amounted to 1.6 mg/kg. Moreover, in the data set on P388 [10], the Dose is 6.4 mg/kg. Also, the T/C in the data set with P388 [13] amounted to 167%; in the data set on P388 [15], 228%.
